Only some compounds are listed: those with a hit (about 2.4% of all), similar ones and a draw of the others.
Tb MetRS inh = T. brucei MetRS inhibitors, primary screen, biochemical, luminescence; AID 624268, 2012; purified T. brucei MetRS, ATP depletion, Kinase-Glo luminescence; 0.4% of 360,000 active; methionyl-tRNA synthetase (Trypanosoma brucei brucei); inhibition, % at 11.9 µM;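 active = inhibition above a per-plate cutoff of the control wells' mean inhibition plus 3 SD, cut at about 5.5% in these data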;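 note: 0% = DMSO wells median and 100% = median of wells with control inhibitor compound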
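Test system: purified T. brucei MetRS enzyme. Also added: ATP, methionine and E. coli bulk tRNA substrates. Compound: 11.9 µM single point. Schedule: 15 min enzyme-compound preincubation, 2 h reaction, 10 min detection, 25 °C. Signal: luciferase luminescence of residual ATP, Kinase-Glo. Evaluation: percent inhibition versus plate control medians. Controls: DMSO wells, low control.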
TAG inh = inhibitors of triacylglycerol accumulation, primary screen, cell-based, uHTS, fluorescence, H9c2; H9c2 cells, Nile Red lipid (TAG) fluorescence; cells loaded with 200 µM oleic acid; 0.66% of 230,000 active; inhibition, % at 12.5 µM; AID 651582, 2012;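 active = pattern-corrected inhibition of lipid staining of at least 50% with the nuclear-stain viability signal not falling by more than 50%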;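 note: 0% = DMSO wells and 100% = triacsin C control wells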
NTR1 agonist = agonists of human NTR1, primary screen, imaging, U2OS cells, beta-arrestin-GFP, high content. Neurotensin receptor type 1 (Homo sapiens), P30989. NTR1-U2OS beta-arrestin-GFP spot imaging, agonist mode. activation, % at 20 µM. 0.17% of 330,000 active;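 active = activation at or above 40% of the spot to cytoplasm intensity ratio, with at least 20 cells analyzed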;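 note: 0% = DMSO without peptide and 100% = 100 nM NTR1 peptide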
Target sequence (P30989 whole entry, looked up): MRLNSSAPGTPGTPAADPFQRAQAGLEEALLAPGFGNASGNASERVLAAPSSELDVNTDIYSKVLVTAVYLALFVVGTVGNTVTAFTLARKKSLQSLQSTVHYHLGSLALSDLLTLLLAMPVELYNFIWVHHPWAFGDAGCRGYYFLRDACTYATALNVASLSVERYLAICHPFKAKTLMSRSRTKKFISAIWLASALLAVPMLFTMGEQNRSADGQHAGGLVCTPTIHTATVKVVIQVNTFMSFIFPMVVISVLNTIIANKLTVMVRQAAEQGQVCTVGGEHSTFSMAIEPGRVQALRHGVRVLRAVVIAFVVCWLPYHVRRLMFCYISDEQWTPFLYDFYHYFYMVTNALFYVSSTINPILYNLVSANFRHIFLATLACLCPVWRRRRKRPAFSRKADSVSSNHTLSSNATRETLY
MC4R ag barr = MC4R agonists recruiting beta-arrestin, primary screen, cell-based, luminescence, agonist arm of biased-ligand search; U2OS MC4R beta-arrestin complementation; percent of melanotan II response, DMSO zero; activation, % at 8.9 µM; 0.98% of 360,000 active; AID 540308, 2011;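 active = activation above a per-plate cutoff, the mean activation of sample wells on that plate plus 3 SD, cut at about 8% in these data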
aDG glyco act = activators of alpha-DG glycosylation, primary screen, uHTS, Pro5-aDG cells, AlphaScreen. alpha-DG glycosylation AlphaScreen (IIH6); 0% Pro5, 100% B10-LARGE cell signal. activation, % at 10 µM. AID 624168, 2012. 0.22% of 360,000 active;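 active = activation of at least 8% versus controls, or a plate z-score of at least 8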;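 note: Pro5 are CHO cells carrying HIG-tagged alpha-DG that lacks glycosylation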
MC4R antagonist = MC4R antagonists of cAMP signaling, primary screen, cell-based, TR-FRET, antagonist arm of biased-ligand search; Melanocortin receptor 4 (Homo sapiens), P32245; MC4R-expressing cells, MTII-stimulated cAMP, LANCE TR-FRET; inhibition, % at 6.5 µM; 0.48% of 360,000 active;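 active = inhibition above its plate's cutoff, the mean of tested wells on that plate plus 3 SD, cut at about 29% in these data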;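 note: 0% = Melanotan II alone and 100% = Melanotan II plus saturating MCL0020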
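Test system: U2OS cells stably expressing human melanocortin 4 receptor (MC4R); also added: Melanotan II challenge; compound: 6.5 µM single dose; timing: 30-min compound preincubation, 1-h Melanotan II challenge, 1-h detection, room temperature; signal: Eu-cAMP/anti-cAMP TR-FRET, emission 671 nm; repeats: one well per compound, no replicates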
cAMP nonselect = nonselective cAMP signaling inhibitors, parental cells, counter-screen for MC4R biased antagonist project, cell-based, TR-FRET, U2OS, forskolin, triplicate; 26% of 1,600 active; shares compounds with MC4R antagonist; inhibition, % at 6.5 µM; LANCE TR-FRET;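 active = mean inhibition over triplicates above the low-control well mean plus 3 SD, set per campaign, cut at about 13% in these data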;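 note: signal is single emission at 671 nm which falls as cellular cAMP rises; 0% = forskolin-stimulated wells and 100% = buffer without forskolin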
MC4R antag conf = MC4R cAMP antagonists, retest, confirmation, cell-based, TR-FRET. shares compounds with MC4R antagonist. MC4R-expressing cells, MTII-stimulated cAMP. inhibition, % at 6.5 µM. 27% of 1,600 active. AID 602195, 2012; in the data active = inhibition above about 29%;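 note: 0% = agonist stimulated wells alone and 100% = agonist stimulated wells plus saturating reference antagonist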
MC4R barr ag = MC4R beta-arrestin agonists, retest, confirmation, cell-based, luminescence, U2OS; activation, % at 8.9 µM; 31% of 2,400 active; shares compounds with MC4R ag barr; U2OS MC4R beta-arrestin recruitment; scaled DMSO 0%, Melanotan II 100%; AID 602192, 2012;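 active = mean activation across replicates above the hit cutoff set in the earlier primary screen, cut at about 8% in these data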
MOR DOR agonist = agonists of MOR-DOR heterodimerization, counter-screen for MC4R biased agonist project, cell-based, luminescence; shares compounds with MC4R ag barr; U2OS PathHunter beta-arrestin, beta-gal luminescence; percent of deltorphin B response, DMSO zero; activation, % at 9.2 µM; 5.8% of 2,400 active; AID 602194, 2012;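 active = mean activation across replicates exceeds the hit threshold derived in the earlier primary screen, cut at about 18% in these data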;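 note: 100% = deltorphin B at 0.9 µM final and 0% = DMSO alone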
Active calls of the source: *; . = no result given.

SMILES	Tb MetRS inh	TAG inh	NTR1 agonist	MC4R ag barr	aDG glyco act	MC4R antagonist	cAMP nonselect	MC4R antag conf	MC4R barr ag	MOR DOR agonist
CCOC(=O)c1sc(NC(=O)c2ccc(S(=O)(=O)N3CCCCC3)cc2)nc1-c1ccccc1	-0.6	-16.6	4.5	-0.6	0.0	-2.1	.	.	.	.
C=CCn1c(=NC(=O)c2sc3ccccc3c2Cl)sc2cc(S(N)(=O)=O)ccc21	-0.9	.	3.4	16.3*	0.3	32.6*	3.9	20.4	7.9	2.5
CCOC(=O)Nc1ccc2nc(-c3cscn3)[nH]c2c1	-0.4	22.2	.	-0.4	-0.3	-12.5	.	.	.	.
COC(=O)[C@]1(Sc2ccc(OC)cc2)CC(=O)N[C@@H]1c1ccccc1	-0.6	.	.	.	0.0	.	.	.	.	.
COc1ccc([C@H]2CC(=O)C[C@@H](CCn3cc(C)nn3)O2)cc1	-0.3	.	.	.	-0.3	.	.	.	.	.
Cc1cc(C)c(C#N)c(SCC(=O)Nc2cccc(S(=O)(=O)N3CCCC3)c2)n1	-0.3	-10.8	5.7	10.0*	0.3	31.9*	44.6*	81.6*	-0.7	4.2
O=C(CSc1nnc(CCCOc2ccc(Cl)cc2Cl)o1)Nc1ccc(C(=O)O)cc1	4.2	.	0.0	-2.6	-0.1	5.0	.	.	.	.
CC(=O)n1cc(N(C(=O)CCl)c2ccc(Cl)cc2)c2ccccc21	-0.2	67.0*	28.3	13.0*	-0.1	42.1*	-16.6	51.9*	5.6	51.1*
CNC(=O)C[C@H]1C(=O)N(c2ccc(Br)cc2)C[C@@H]1C	-0.3	-5.7	.	-0.7	-0.2	2.3	.	.	.	.
CCCNC(=O)c1ccc(N2CCC3(CC2)CC(c2ccccc2)=NO3)c(NC(=O)c2ccco2)c1	0.1	17.5	0.4	-1.3	-0.5	33.4*	5.4	17.0	.	.
CC(O)CC(=O)OC[C@]12CC[C@H]3[C@@](C)(CC[C@H]4C(C)(C)CCC[C@]34C)[C@@H]1CC(C1=CC(=O)OC1O)O2 (some centres undefined)	-0.1	.	.	16.3*	0.4	32.6*	-0.4	23.4	24.0*	15.7
Cc1ccc(S(=O)(=O)N(C)CC(=O)OCC(=O)N2CCN(c3ccccc3)CC2)cc1	0.5	.	0.7	-0.9	-0.4	33.2*	19.9*	20.9	.	.
CCOC(=O)C1=C(c2ccccc2)NC(=O)NC1c1cc(Cl)c(O)c(OC)c1 (centres undefined)	0.9	2.7	0.0	-1.3	0.0	17.8	.	.	.	.
CC(C)C(=O)OCC(=O)NCc1ccccc1Cl	0.0	-7.2	-0.2	0.4	0.2	-1.6	.	.	.	.
CCCCNc1c(-c2cccc(-c3cc(C(C)=O)cs3)c2)nc2cc(C)ccn12	-0.6	-5.6	37.8	11.4*	2.6	36.5*	0.8	9.2	9.5*	6.0

Screens: PubChem BioAssay, several laboratories
